Columns and labels:
[1] = tested on: KB-C2; test: Inhibition of P-gp-mediated multidrug-resistance in human KB-C2 cells assessed as increase in colchicine-induced cytotoxicity at 1 ug/ml after 48 hrs by MTT assay; assay type: cell-based
[2] = tested on: KB-C2; test: Inhibition of P-gp-mediated multidrug-resistance in human KB-C2 cells assessed as increase in colchicine-induced cytotoxicity at 5 ug/ml after 48 hrs by MTT assay; assay type: cell-based
[3] = tested on: KB; test: Cytotoxicity against human KB cells after 48 hrs by MTT assay; assay type: functional, cell-based
[4] = Cytotoxicity against human multidrug-resistant KB-C2 cells after 48 hrs by MTT assay; assay type: functional, cell-based; conditions: KB-C2, 48 h
In short: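 Seeded 5 × 10³ cells/well, preincubated 24 h, then compounds at 2, 10, 50, 100 µg/mL in medium (0.5% DMSO final) for 48 h. MTT 0.5 mg/mL for 4 h, formazan dissolved in DMSO, OD 540 nm; IC50 relative to vehicle controls.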

Structure (SMILES): CCCNC(=O)CC(=O)O[C@@H]1CC[C@]2(C)[C@H]3C[C@@H](OC(C)=O)[C@@H]4[C@@H]([C@]5(C)CC[C@H](C(C)(C)OC(=O)C(=O)NCCC)O5)CC[C@@]4(C)[C@]3(C)CC[C@H]2C1(C)C
- fold change (FC) [1]: 1.2
- fold change (FC) [2]: 68.8
- IC50 [3]: 24.8 µM
- IC50 [4]: 26.6 µM

Structure (SMILES): CC(=O)O[C@@H]1C[C@@H]2[C@@]3(C)CC[C@@H](OC(=O)CC(=O)N(C)C)C(C)(C)[C@@H]3CC[C@@]2(C)[C@]2(C)CC[C@H]([C@]3(C)CC[C@H](C(C)(C)O)O3)[C@@H]12
- fold change (FC) [1]: 2.4
- fold change (FC) [2]: 87.5
- IC50 [3]: 25.2 µM
- IC50 [4]: 28 µM

Structure (SMILES): COC(=O)CC(=O)O[C@@H]1CC[C@]2(C)[C@H]3CC[C@@H]4[C@@H]([C@]5(C)CC[C@H](C(C)(C)O)O5)CC[C@@]4(C)[C@]3(C)CC[C@H]2C1(C)C
- fold change (FC) [1]: 1.1
- fold change (FC) [2]: 14.8
- IC50 [3]: 45.4 µM
- IC50 [4]: 56.6 µM

Structure (SMILES): CC(=O)O[C@@H]1C[C@@H]2[C@@]3(C)CC[C@@H](OC(=O)CC(=O)N4CCOCC4)C(C)(C)[C@@H]3CC[C@@]2(C)[C@]2(C)CC[C@H]([C@]3(C)CC[C@H](C(C)(C)O)O3)[C@@H]12
- fold change (FC) [1]: 17.4
- fold change (FC) [2]: 185
- IC50 [3]: 30.8 µM
- IC50 [4]: 27.5 µM

Structure (SMILES): CC(=O)O[C@@H]1C[C@@H]2[C@@]3(C)CC[C@@H](OC(=O)CC(=O)NC(C)(C)C)C(C)(C)[C@@H]3CC[C@@]2(C)[C@]2(C)CC[C@H]([C@]3(C)CC[C@H](C(C)(C)O)O3)[C@@H]12
- fold change (FC) [1]: 1.1
- fold change (FC) [2]: 9.8
- IC50 [3]: 40.5 µM
- IC50 [4]: 47.9 µM

Structure (SMILES): CC(=O)O[C@@H]1C[C@@H]2[C@@]3(C)CC[C@@H](OC(=O)CC(N)=O)C(C)(C)[C@@H]3CC[C@@]2(C)[C@]2(C)CC[C@H]([C@]3(C)CC[C@H](C(C)(C)O)O3)[C@@H]12
- fold change (FC) [1]: 2.1
- fold change (FC) [2]: 49.3
- IC50 [3]: 39.3 µM
- IC50 [4]: 43.7 µM

Structure (SMILES): COC(=O)CC(=O)O[C@@H]1CC[C@]2(C)[C@H]3C[C@@H](OC(C)=O)[C@@H]4[C@@H]([C@]5(C)CC[C@H](C(C)(C)O)O5)CC[C@@]4(C)[C@]3(C)CC[C@H]2C1(C)C [METHYL PAPYRIFERATE]
- fold change (FC) [1]: 1.5
- fold change (FC) [2]: 51.6
- IC50 [3]: 26.7 µM
- IC50 [4]: 32.1 µM

Structure (SMILES): CNC(=O)CC(=O)O[C@@H]1CC[C@]2(C)[C@H]3C[C@@H](OC(C)=O)[C@@H]4[C@@H]([C@]5(C)CC[C@H](C(C)(C)O)O5)CC[C@@]4(C)[C@]3(C)CC[C@H]2C1(C)C
- fold change (FC) [1]: 4.7
- fold change (FC) [2]: 74.4
- IC50 [3]: 40.9 µM
- IC50 [4]: 43.1 µM

Structure (SMILES): CCNC(=O)CC(=O)O[C@@H]1CC[C@]2(C)[C@H]3C[C@@H](OC(C)=O)[C@@H]4[C@@H]([C@]5(C)CC[C@H](C(C)(C)O)O5)CC[C@@]4(C)[C@]3(C)CC[C@H]2C1(C)C
- fold change (FC) [1]: 2.6
- fold change (FC) [2]: 53.9
- IC50 [3]: 39.7 µM
- IC50 [4]: 43.9 µM

From ChEMBL document CHEMBL1156240, “Papyriferic acid derivatives as reversal agents of multidrug resistance in cancer cells” (Bioorg Med Chem, 2010)
